Laboratory results as given in ChEMBL document CHEMBL4229344 (Eur J Med Chem, 2018).
Active and inactive are the calls of the source. No cut-off for these calls is given here.

Key:
[1] = biological target: Calcium/calmodulin-dependent protein kinase type II subunit delta (Homo sapiens) (UniProt Q13557); assay: Binding affinity to wild-type human partial length CAMK2D (M1 to E329 residues) expressed in bacterial expression system assessed as residual binding level at 1 uM by Kinomescan method relative to control
[2] = biological target: Proto-oncogene tyrosine-protein kinase Src (Homo sapiens) (UniProt P12931); assay: Binding affinity to wild-type human partial length SRC (L240 to L536 residues) expressed in bacterial expression system assessed as residual binding level at 1 uM by Kinomescan method relative to control
[3] = biological target: Ribosomal protein S6 kinase alpha-3 (Homo sapiens) (UniProt P51812); assay: Binding affinity to wild-type human partial length N-terminal RSK2 kinase domain 1 (M1 to D394 residues) expressed in mammalian expression system assessed as residual binding level at 1 uM by Kinomescan method relative to control
[4] = biological target: Serine/threonine-protein kinase Nek5 (Homo sapiens) (UniProt Q6P3R8); assay: Binding affinity to wild-type human partial length NEK5 (M1 to M279 residues) expressed in bacterial expression system assessed as residual binding level at 1 uM by Kinomescan method relative to control
[5] = biological target: Mitogen-activated protein kinase 3 (Homo sapiens) (UniProt P27361); assay: Binding affinity to wild-type human full length ERK1 (M1 to P379 residues) expressed in bacterial expression system assessed as residual binding level at 1 uM by Kinomescan method relative to control
Method in brief: (§1)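 Single-concentration (1 μM) competition-binding screen run by KINOMEscan against a panel of 468 purified kinases and mutants. The read-out is the relative binding activity of the test compound to each kinase.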

[6] = system: Phosphatidylinositol 4,5-bisphosphate 3-kinase catalytic subunit alpha isoform (Homo sapiens), P42336 [Q546K]; assay: Binding affinity to human partial length PIK3CA Q546K mutant (R108 to N1068 residues) expressed in mammalian expression system assessed as residual binding level at 1 uM by Kinomescan method relative to control
Method in brief: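 Kinome-wide single-concentration binding screen (KINOMEscan) at 1 μM against a panel of 468 purified kinases and mutants. Read-out is relative binding of each kinase compared with control. Selectivity across the panel was summarised as an S(10) score.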

[7] = biological target: Serine/threonine-protein kinase Nek2 (Homo sapiens) (UniProt P51955); assay: Binding affinity to wild-type human partial length NEK2 (M1 to K309 residues) expressed in bacterial expression system assessed as residual binding level at 1 uM by Kinomescan method relative to control
Method in brief: (§2)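 KINOMEscan competition binding against a panel of 468 purified kinases/mutants, compound tested at 1 μM; readout is relative binding activity versus control.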

[8] = biological target: Tyrosine-protein kinase JAK3 (Homo sapiens) (UniProt P52333); assay: Binding affinity to wild-type human partial length JAK3 JH1 catalytic domain (I781 to S1124 residues) expressed in mammalian expression system assessed as residual binding level at 1 uM by Kinomescan method relative to control
EOL1 = assay: Antitumor activity against human EOL-1 cells xenografted in nu/nu mouse assessed as reduction in tumor cell proliferation at 25 to 100 mg/kg/day, ip by KI-67-staining based microscopic analysis; assay type: functional, organism-based
Method in brief: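 Female nu/nu mice (6 weeks) given subcutaneous right-flank injection of 5 million EOL-1 cells in PBS/Matrigel 1:1. At 200–400 mm3 tumors, randomized to groups of 6 and dosed daily i.p. for 14 days at 25, 50 or 100 mg/kg/d in 0.5% methylcellulose/0.4% Tween80. Tumor volume = W²×L/2, measured daily.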

[9] = biological target: Platelet-derived growth factor receptor alpha (Homo sapiens, UniProt P16234); assay: Binding affinity to wild-type human partial length PDGFRalpha (V575 to D1002 residues) expressed in mammalian expression system assessed as residual binding level at 1 uM by Kinomescan method relative to control; method in brief: as §2
[10] = biological target: Leucine-rich repeat serine/threonine-protein kinase 2 (Homo sapiens) (UniProt Q5S007); assay: Binding affinity to wild-type human partial length LRRK2 (H970 to E2527 residues) expressed in mammalian expression system assessed as residual binding level at 1 uM by Kinomescan method relative to control
[11] = biological target: Casein kinase I isoform gamma-2 (Homo sapiens) (UniProt P78368); assay: Binding affinity to wild-type human full length CSNK1G2 (M1 to K415 residues) expressed in bacterial expression system assessed as residual binding level at 1 uM by Kinomescan method relative to control; method in brief: as §1
[12] = system: Tyrosine-protein kinase ABL1 (Homo sapiens), P00519 [F317I]; assay: Binding affinity to human phosphorylated ABL1 F317I mutant (S229 to K512 residues) expressed in mammalian expression system assessed as residual binding level at 1 uM by Kinomescan method relative to control; method in brief: as §1
[13] = biological target: Phosphatidylinositol 4-phosphate 5-kinase type-1 gamma (Homo sapiens) (UniProt O60331); assay: Binding affinity to wild-type human partial length PIP5K1C (M1 to T668 residues) expressed in mammalian expression system assessed as residual binding level at 1 uM by Kinomescan method relative to control; method in brief: as §2
[14] = biological target: Tyrosine-protein kinase CSK (Homo sapiens) (UniProt P41240); assay: Binding affinity to wild-type human full length CSK (M1 to L450 residues) expressed in bacterial expression system assessed as residual binding level at 1 uM by Kinomescan method relative to control
Method in brief: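 KINOMEscan competition binding against 468 purified kinases/mutants, test compound at 1 µM; residual binding relative to control.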

[15] = biological target: Serine/threonine-protein kinase 26 (Homo sapiens) (UniProt Q9P289); assay: Binding affinity to wild-type human full length MST4 (M1 to P416 residues) expressed in mammalian expression system assessed as residual binding level at 1 uM by Kinomescan method relative to control
Method in brief: (§3)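 Single-concentration KINOMEscan (DiscoverX) binding screen at 1 μM against a panel of 468 purified kinases and mutants. The read-out is binding relative to control.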

[16] = biological target: Myosin-IIIb (Homo sapiens) (UniProt Q8WXR4); assay: Binding affinity to wild-type human partial length MYO3B (M1 to D357 residues) expressed in bacterial expression system assessed as residual binding level at 1 uM by Kinomescan method relative to control
[17] = biological target: Tyrosine-protein kinase JAK1 (Homo sapiens) (UniProt P23458); assay: Binding affinity to wild-type human partial length JAK1 JH1 catalytic domain (V856 to K1154 residues) expressed in bacterial expression system assessed as residual binding level at 1 uM by Kinomescan method relative to control
[18] = Cmax in Sprague-Dawley rat at 10 mg/kg, po; assay type: ADME, organism-based; design: dose 10 mg/kg, route oral; conditions: in vivo
Method in brief: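 Male Sprague-Dawley rats, 6–8 weeks old and fasted overnight, dosed IV at 1 mg/kg or PO at 10 mg/kg. Formulation was 5% DMSO/40% PEG400/55% saline (1 mg/mL). Jugular blood collected on heparin from 1 min to 8 h (IV) or 5 min to 24 h (PO). Plasma separated by centrifugation at 2–8 °C and stored at −80 °C.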

[19] = biological target: Tyrosine-protein kinase receptor UFO (Homo sapiens) (UniProt P30530); assay: Binding affinity to wild-type human partial length AXL (R497 to Y821 residues) expressed in bacterial expression system assessed as residual binding level at 1 uM by Kinomescan method relative to control; method in brief: as §3

Sequence of Calcium/calmodulin-dependent protein kinase type II subunit delta (Homo sapiens) (Q13557 whole entry, the tested form may be a part): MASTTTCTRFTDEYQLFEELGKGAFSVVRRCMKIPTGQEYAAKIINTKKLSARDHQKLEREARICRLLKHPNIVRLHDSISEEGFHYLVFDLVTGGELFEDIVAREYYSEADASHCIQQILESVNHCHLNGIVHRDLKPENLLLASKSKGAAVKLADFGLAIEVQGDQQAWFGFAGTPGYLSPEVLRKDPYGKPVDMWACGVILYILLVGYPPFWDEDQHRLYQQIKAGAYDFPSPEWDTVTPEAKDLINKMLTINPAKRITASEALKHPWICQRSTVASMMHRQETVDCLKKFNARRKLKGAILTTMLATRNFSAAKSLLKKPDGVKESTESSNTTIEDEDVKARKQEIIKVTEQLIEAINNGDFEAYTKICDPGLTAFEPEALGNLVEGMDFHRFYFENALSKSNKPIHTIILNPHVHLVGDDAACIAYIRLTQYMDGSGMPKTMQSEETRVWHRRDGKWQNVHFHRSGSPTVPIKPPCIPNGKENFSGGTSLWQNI
Sequence of Phosphatidylinositol 4,5-bisphosphate 3-kinase catalytic subunit alpha isoform (Homo sapiens), P42336 [Q546K] (P42336 whole entry Q546K, the tested form may be a part, canonical isoform): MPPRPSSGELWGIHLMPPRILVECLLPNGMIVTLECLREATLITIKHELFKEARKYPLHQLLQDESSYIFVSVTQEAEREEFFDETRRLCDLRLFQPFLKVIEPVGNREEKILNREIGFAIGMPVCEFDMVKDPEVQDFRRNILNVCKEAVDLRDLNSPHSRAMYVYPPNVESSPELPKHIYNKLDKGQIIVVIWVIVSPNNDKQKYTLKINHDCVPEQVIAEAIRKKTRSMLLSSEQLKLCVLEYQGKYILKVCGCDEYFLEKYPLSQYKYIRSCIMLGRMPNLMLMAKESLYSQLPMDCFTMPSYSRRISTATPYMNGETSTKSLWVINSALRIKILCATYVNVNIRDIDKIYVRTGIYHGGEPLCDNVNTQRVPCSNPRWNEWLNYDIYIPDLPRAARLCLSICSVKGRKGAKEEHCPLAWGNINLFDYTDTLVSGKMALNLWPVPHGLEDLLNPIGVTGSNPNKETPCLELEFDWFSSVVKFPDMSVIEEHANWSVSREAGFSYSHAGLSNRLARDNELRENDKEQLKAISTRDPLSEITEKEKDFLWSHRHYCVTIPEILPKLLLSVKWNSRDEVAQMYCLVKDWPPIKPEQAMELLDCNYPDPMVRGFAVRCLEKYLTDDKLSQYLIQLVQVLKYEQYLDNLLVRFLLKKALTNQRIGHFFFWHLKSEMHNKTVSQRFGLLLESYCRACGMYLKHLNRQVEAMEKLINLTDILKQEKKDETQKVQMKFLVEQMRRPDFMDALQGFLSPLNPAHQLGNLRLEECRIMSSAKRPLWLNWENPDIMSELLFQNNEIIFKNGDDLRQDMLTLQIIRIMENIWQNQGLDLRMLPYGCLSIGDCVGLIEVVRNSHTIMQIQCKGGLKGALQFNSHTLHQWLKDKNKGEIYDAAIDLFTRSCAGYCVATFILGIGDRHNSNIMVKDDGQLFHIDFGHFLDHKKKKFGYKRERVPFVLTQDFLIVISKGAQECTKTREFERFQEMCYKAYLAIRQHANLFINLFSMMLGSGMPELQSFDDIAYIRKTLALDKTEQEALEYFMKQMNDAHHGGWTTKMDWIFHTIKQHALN
Sequence of Serine/threonine-protein kinase 26 (Homo sapiens) (Q9P289 2-416 limits assumed): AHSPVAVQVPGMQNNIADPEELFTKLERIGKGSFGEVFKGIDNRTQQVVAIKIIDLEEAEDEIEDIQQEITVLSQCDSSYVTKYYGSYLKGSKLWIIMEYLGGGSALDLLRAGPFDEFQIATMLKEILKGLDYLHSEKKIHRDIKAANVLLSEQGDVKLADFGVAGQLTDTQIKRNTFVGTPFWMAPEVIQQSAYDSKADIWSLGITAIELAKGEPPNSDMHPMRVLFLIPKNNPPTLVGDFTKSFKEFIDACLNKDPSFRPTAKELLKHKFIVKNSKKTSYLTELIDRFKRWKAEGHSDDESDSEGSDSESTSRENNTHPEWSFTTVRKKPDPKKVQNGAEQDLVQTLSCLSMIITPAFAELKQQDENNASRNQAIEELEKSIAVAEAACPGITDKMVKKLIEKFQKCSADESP
Sequence of Mitogen-activated protein kinase 3 (Homo sapiens) (P27361 whole entry, the tested form may be a part): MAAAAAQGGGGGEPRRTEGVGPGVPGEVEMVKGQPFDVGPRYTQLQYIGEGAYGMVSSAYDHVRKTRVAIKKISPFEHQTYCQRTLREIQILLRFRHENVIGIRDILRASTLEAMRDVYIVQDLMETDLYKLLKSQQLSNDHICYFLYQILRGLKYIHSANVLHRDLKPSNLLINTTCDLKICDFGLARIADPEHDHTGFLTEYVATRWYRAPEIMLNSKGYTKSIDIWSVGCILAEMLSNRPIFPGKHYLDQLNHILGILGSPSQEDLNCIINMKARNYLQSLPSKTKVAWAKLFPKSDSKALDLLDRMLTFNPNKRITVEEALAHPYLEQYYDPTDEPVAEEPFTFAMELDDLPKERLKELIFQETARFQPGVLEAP
Sequence of Serine/threonine-protein kinase Nek5 (Homo sapiens) (Q6P3R8 whole entry, the tested form may be a part): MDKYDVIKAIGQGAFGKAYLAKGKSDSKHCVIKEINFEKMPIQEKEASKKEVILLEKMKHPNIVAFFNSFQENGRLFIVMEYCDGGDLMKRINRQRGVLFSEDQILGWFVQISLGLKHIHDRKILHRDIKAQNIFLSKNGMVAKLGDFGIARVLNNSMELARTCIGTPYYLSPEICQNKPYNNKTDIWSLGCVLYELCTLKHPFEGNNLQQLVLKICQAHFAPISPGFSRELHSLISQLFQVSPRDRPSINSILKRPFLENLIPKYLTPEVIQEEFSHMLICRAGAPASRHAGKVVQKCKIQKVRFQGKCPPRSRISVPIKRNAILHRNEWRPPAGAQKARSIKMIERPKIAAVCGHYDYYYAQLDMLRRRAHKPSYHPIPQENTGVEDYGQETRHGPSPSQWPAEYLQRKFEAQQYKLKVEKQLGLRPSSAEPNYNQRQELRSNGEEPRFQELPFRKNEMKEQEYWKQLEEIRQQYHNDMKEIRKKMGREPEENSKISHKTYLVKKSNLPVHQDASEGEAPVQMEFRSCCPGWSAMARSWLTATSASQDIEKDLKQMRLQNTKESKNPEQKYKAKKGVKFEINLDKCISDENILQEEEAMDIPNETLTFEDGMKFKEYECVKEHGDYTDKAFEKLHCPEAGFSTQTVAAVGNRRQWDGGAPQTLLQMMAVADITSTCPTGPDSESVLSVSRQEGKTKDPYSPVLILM
Sequence of Myosin-IIIb (Homo sapiens) (Q8WXR4 whole entry, the tested form may be a part): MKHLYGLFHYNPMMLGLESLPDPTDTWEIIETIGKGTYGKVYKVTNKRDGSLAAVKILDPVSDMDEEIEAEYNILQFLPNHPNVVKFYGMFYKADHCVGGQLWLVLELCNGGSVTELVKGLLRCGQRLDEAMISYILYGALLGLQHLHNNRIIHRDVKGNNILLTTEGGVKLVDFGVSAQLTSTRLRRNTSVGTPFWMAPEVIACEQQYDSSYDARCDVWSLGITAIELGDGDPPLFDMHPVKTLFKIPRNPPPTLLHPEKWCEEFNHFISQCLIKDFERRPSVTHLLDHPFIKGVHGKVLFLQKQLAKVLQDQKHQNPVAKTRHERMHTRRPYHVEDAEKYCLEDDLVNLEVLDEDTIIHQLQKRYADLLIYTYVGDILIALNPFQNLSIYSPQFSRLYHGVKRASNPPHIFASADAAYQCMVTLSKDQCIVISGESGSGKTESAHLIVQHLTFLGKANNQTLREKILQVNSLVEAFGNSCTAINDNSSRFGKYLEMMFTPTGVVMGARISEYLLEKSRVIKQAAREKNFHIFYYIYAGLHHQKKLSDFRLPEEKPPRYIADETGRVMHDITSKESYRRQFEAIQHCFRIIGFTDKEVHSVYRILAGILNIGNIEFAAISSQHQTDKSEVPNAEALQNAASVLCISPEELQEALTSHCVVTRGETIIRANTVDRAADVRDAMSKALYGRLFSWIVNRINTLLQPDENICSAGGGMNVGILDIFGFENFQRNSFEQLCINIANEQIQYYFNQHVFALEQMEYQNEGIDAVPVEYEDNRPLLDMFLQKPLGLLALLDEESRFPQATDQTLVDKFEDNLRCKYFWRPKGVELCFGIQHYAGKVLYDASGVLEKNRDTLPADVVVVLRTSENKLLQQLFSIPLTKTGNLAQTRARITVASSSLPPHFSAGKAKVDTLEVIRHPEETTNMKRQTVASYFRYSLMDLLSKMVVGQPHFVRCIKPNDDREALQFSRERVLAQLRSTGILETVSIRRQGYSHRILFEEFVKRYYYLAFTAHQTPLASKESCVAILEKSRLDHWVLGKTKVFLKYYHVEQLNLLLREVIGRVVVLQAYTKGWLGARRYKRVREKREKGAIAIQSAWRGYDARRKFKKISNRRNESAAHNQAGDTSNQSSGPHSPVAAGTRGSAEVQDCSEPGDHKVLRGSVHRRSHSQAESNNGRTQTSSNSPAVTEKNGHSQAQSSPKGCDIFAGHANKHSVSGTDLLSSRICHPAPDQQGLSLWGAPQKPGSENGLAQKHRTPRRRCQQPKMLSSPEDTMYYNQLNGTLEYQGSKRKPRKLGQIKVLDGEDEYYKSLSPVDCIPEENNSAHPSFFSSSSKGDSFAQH
Sequence of Tyrosine-protein kinase CSK (Homo sapiens) (P41240 2-450 limits assumed): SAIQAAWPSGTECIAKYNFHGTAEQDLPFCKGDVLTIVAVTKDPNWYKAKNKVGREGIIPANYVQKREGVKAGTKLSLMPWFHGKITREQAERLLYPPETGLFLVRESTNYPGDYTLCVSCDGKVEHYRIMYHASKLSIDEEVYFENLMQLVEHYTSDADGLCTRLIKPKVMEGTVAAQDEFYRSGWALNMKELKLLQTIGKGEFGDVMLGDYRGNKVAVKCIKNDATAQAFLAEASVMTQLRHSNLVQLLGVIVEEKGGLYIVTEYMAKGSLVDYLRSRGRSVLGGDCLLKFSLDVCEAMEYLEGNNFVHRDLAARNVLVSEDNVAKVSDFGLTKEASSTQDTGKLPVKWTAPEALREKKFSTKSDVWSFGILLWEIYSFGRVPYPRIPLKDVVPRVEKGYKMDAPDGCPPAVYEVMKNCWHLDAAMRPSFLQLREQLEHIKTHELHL

Structure (SMILES): Cc1ccc(NC(=O)c2ccc(CN(CCN(C)C)C(=O)c3cccnc3)cc2)cc1Nc1nccc(-c2cccnc2)n1
- Activity [1]: 100%
- Activity [2]: 100%
- Activity [3]: 100%
- Activity [4]: 99%
- Activity [5]: 95%
- Activity [6]: 90%
- Activity [7]: 91%
- Activity [8]: 100%
- Activity (EOL1): Active
- Activity [9]: 6.8%
- Activity [10]: 100%
- Activity [11]: 99%
- Activity [12]: 74%
- Activity [13]: 83%
- Activity [14]: 92%
- Activity [15]: 99%
- Activity [16]: 97%
- Activity [17]: 100%
- Cmax [18]: 28.9 ng/mL
- Activity [19]: 95%
